Measured values published in ChEMBL document CHEMBL3868601, “Functional 1,3a,6a-triazapentalene scaffold: Design of fluorescent probes for kinesin spindle protein (KSP)” (Bioorg Med Chem Lett, 2016).
Calls of active or inactive are those of the source. The rule behind the calls is not given here.

Key:
[1] = biological target: T1, Kinesin-like protein KIF11 (Homo sapiens) (UniProt P52732); test: Inhibition of microtubule-stimulated kinesin spindle protein motor domain (unknown origin) ATPase activity at 20 uM preincubated for 20 mins followed by ATP addition measured after 15 mins by kinase-glo based luciferase reporter gene assay
T1 sequence (whole entry): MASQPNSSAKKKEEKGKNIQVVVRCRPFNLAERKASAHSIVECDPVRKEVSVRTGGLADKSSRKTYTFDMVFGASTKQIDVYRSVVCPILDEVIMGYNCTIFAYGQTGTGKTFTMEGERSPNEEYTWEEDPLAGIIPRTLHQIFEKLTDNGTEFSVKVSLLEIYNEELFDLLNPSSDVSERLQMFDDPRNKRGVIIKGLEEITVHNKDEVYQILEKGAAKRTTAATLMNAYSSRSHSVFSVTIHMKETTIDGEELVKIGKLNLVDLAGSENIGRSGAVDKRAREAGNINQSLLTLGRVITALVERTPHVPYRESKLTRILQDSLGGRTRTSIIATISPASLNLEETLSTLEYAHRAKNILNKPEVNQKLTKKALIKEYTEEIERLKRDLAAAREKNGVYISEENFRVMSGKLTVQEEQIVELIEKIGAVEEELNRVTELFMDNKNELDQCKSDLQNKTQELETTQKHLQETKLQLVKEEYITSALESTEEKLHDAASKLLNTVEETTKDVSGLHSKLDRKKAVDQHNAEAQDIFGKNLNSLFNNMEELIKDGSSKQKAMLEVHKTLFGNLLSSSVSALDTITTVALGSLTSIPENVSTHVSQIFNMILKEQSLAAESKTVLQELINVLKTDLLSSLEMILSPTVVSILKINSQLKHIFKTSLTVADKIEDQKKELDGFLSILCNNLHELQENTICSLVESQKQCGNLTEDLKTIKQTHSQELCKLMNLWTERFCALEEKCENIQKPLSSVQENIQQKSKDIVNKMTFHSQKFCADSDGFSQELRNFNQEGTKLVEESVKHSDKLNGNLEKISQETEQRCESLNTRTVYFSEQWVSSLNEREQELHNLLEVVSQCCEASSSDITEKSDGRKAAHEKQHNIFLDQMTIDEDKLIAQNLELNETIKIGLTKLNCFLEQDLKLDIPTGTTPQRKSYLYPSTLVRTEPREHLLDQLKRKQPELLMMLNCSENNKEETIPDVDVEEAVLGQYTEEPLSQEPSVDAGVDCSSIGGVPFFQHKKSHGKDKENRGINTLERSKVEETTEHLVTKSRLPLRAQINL
Method in brief: (§1)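 Inhibition of microtubule-activated KSP ATPase activity was measured in vitro. IC50 values come from three independent experiments. Percent inhibition was also measured at 20 µM.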

[2] = Growth inhibition of human HeLa cells after 72 hrs by MTS assay; format: functional
Method in brief: (§2)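 Proliferation of HeLa and A549 cells was measured by MTS assay. GI50 values, or percent growth inhibition at a single concentration (30 µM), come from at least three independent experiments.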

[3] = biological target: T2, Kinesin-like protein KIF11 (Homo sapiens, UniProt P52732); test: Inhibition of microtubule-stimulated kinesin spindle protein motor domain (unknown origin) ATPase activity preincubated for 20 mins followed by ATP addition measured after 15 mins by kinase-glo based luciferase reporter gene assay; method in brief: as §1
T2 sequence (P52732 whole entry): T1 sequence (whole entry)

[4] = Growth inhibition of human A549 cells at 30 uM after 72 hrs by MTS assay; format: functional; conditions: A549, 72 h, read-out: GI; method in brief: as §2
[5] = Growth inhibition of human A549 cells after 72 hrs by MTS assay; format: functional; conditions: A549, 72 h; method in brief: as §2
[6] = biological target: T1, Kinesin-like protein KIF11 (Homo sapiens); test: Inhibition of hmAG1-fused kinesin spindle protein (unknown origin) ATPase activity expressed in human HeLa cells assessed as prometaphase with monopolar spindles at 40 uM after 4 hrs by DAPI staining based fluorescence microscopy relative to control; format: cell-based
Method in brief: (§3)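 Synchronized HeLa cells were given compound as they entered M phase and cultured 4 h at 37 °C. Cells were fixed and immunostained for α-tubulin and KSP, with DAPI for chromosomes. The relative mitotic index was averaged over two independent experiments. Mitotic phenotypes, such as prometaphase with monopolar spindles, were scored as a percentage of mitotic cells.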

[7] = Drug uptake in human HeLa cells at early mitotic phase expressing N-terminal hmAG1-tagged recombinant fluorescent KSP at 20 uM after 20 mins by fluorescence microscopic analysis
[8] = Solubility of the compound in DMEM medium at >50 uM by microscopic analysis; format: physicochemical
Method in brief: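 During the 4 h mitotic assay in synchronized HeLa cells, the culture medium was inspected by microscopy for deposits of insoluble compound across the tested concentrations.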

[9] = biological target: T1, Kinesin-like protein KIF11 (Homo sapiens); test: Inhibition of hmAG1-fused kinesin spindle protein (unknown origin) ATPase activity expressed in human HeLa cells assessed as accumulation of mitotic cells after 4 hrs by DAPI staining based fluorescence microscopy; format: cell-based; method in brief: as §3
[10] = biological target: T1, Kinesin-like protein KIF11 (Homo sapiens); test: Inhibition of hmAG1-fused kinesin spindle protein (unknown origin) ATPase activity expressed in human HeLa cells assessed as irregular accumulation of KSP in central region of mitotic cells at 40 uM after 4 hrs by DAPI staining based fluorescence microscopy; format: cell-based
[11] = Drug uptake in monoastral mitotic human HeLa cells expressing N-terminal hmAG1-tagged recombinant fluorescent KSP at 40 uM after 20 mins by fluorescence microscopic analysis; format: ADME, cell-based
Method in brief: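 HeLa cells stably expressing KSP fused at its N-terminus to hmAG1 were treated in mitosis with 40 µM probe for 20 min at 37 °C. Live-cell fluorescence microscopy compared probe signal with the fluorescent KSP signal in monoastral mitotic cells.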

[12] = Drug uptake in cytoplasm of human HeLa cells expressing hmAG1-conjugated alpha-tubulin at 20 uM after 20 mins by fluorescence microscopic analysis; format: ADME, cell-based
Method in brief: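 Live HeLa cells expressing hmAG1-conjugated α-tubulin (cytoplasm marker) or histone H2B (nucleus marker) were incubated with 20 µM probe for 20 min at 37 °C. Probe localization was imaged by live-cell fluorescence microscopy.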

[13] = Drug uptake in human HeLa cells at G2 phase expressing N-terminal hmAG1-tagged recombinant fluorescent KSP at 20 uM after 20 mins by fluorescence microscopic analysis

SMILES | inhibition [1] | GI50 [2] | IC50 [3] | inhibition of growth at 30 µM [4] | GI50 [5] | inhibition [6] | Drug uptake [7] | solubility [8] | inhibition [9] | inhibition [10] | Drug uptake [11] | Drug uptake [12] | Drug uptake [13]
FC(F)(F)c1ccc(-c2cn3ccc[n+]3[n-]2)cc1 | 34% | 25 µM | > 20 µM | 6% | > 30 µM | – | – | – | – | – | – | – | –
FC(F)(F)c1ccc(-c2ccc(-c3cn4ccc[n+]4[n-]3)cc2)cc1 | – | 19 µM | 6.8 µM | – | 22 µM | 63% | Active | Insoluble | Dose-dependent effect | Active | Active | Active | Active
